pEC50, pKd: −log10 of the molar value. One block for each molecule: values may come before it.
Columns and labels:
Liver microsome [1] = assay: Half life in rat liver microsomes; type: ADME
Intestine [2] = assay: Drug uptake in mouse intestine at 50 mg/kg, po in 20% Kolliphor measured at 8 hrs post dose; type: ADME, organism-based; design: dose 50 mg/kg, route oral; settings: in vivo
Method in brief: (§1)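 Female Swiss Webster mice, 8 weeks old, given a single 50 mg/kg oral gavage dose in 20% HPβCD or 20% Kolliphor. Tissues taken from three mice at 2 and 8 h post dose. Homogenized by probe sonication in PBS (1:4 w/v), protein precipitated with acetonitrile, and compound measured by LC-MS/MS in μM.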

C2C12 = assay: Cytotoxicity against mouse C2C12 cells up to 10 uM; type: cell-based
Method in brief: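 Mouse C2C12 myoblasts infected with T. cruzi CA-I/72, then exposed at 24 h postinfection to compound at 10 μM down to 5 pM in 5-fold steps for 72 h at 37 °C. Cells fixed in paraformaldehyde, stained with DAPI and scored by automated imaging. Triplicate wells; uninfected and infected untreated wells as controls.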

Cytochrome P450 2C9 = Cytochrome P450 2C9 (Homo sapiens, UniProt P11712); assay: Inhibition of CYP2C9 in human liver microsomes at 1 uM; type: ADME
Trypanosoma cruzi [3] = assay: Antitrypanosomal activity against Trypanosoma cruzi amastigotes infected in mouse C2C12 cells after 72 hrs by DAPI staining method; type: functional, organism-based; settings: C2C12, 72 h
[4] = target: Sterol 14-alpha demethylase (Trypanosoma cruzi (strain CL Brener), UniProt Q7Z1V1); assay: Binding affinity to Trypanosoma cruzi CYP51 by UV-vis titration method; settings: read-out: Kd(app)
Intestine [5] = assay: Drug uptake in mouse intestine at 50 mg/kg, po in 20% HP-beta-CD measured at 8 hrs post dose; type: ADME, organism-based; design: dose 50 mg/kg, route oral; settings: in vivo; method in brief: as §1
[6] = Drug uptake in mouse skeletal muscle at 50 mg/kg, po in 20% Kolliphor measured at 8 hrs post dose; type: ADME, organism-based, Muscle tissue; design: dose 50 mg/kg, route oral; settings: in vivo; method in brief: as §1
Trypanosoma cruzi [7] = assay: Antitrypanosomal activity against Trypanosoma cruzi Y luc infected in mouse assessed as inhibition of parasitemia at 25 mg/kg, po bid in 20% Kolliphor administered for 4 consecutive days starting on day 3 of infection measured on day 7 post infection relative to vehicle-treated control; type: functional
Method in brief: (§2)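 Female Swiss Webster mice, 8 weeks old, infected ip with 10^5 T. cruzi Y luc trypomastigotes. Only mice with detectable luminescence on day 3 were treated. Compound given by oral gavage bid for four days, as a suspension in 20% HPβCD or a solution in 20% Kolliphor, five mice per group. Vehicle group and benznidazole 50 mg/kg served as controls. On day 7, mice were injected ip with 150 mg/kg d-luciferin and imaged after 5 min under isoflurane. Percent inhibition calculated against untreated mice; two-tailed paired t test.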

Lung [8] = assay: Drug uptake in mouse lung at 50 mg/kg, po in 20% Kolliphor measured at 8 hrs post dose; type: ADME, organism-based; design: dose 50 mg/kg, route oral; settings: in vivo; method in brief: as §1
Heart [9] = assay: Drug uptake in mouse heart at 50 mg/kg, po in 20% HP-beta-CD measured at 8 hrs post dose; type: ADME, organism-based; design: dose 50 mg/kg, route oral; settings: in vivo; method in brief: as §1
Liver [10] = assay: Drug uptake in mouse liver at 50 mg/kg, po in 20% HP-beta-CD measured at 8 hrs post dose; type: ADME, organism-based; design: dose 50 mg/kg, route oral; settings: in vivo; method in brief: as §1
[11] = Drug uptake in mouse skeletal muscle at 50 mg/kg, po in 20% HP-beta-CD measured at 8 hrs post dose; type: ADME, organism-based, Muscle tissue; design: dose 50 mg/kg, route oral; settings: in vivo; method in brief: as §1
Cytochrome P450 3A4 = Cytochrome P450 3A4 (Homo sapiens, UniProt P08684); assay: Inhibition of CYP3A4 in human liver microsomes at 1 uM; type: ADME
Trypanosoma cruzi [12] = assay: Antitrypanosomal activity against Trypanosoma cruzi Y luc infected in mouse assessed as inhibition of parasitemia at 40 mg/kg, ip bid in 60% DMSO administered for 4 consecutive days starting on day 3 of infection measured on day 7 post infection relative to vehicle-treated control
Heart [13] = assay: Drug uptake in mouse heart at 50 mg/kg, po in 20% Kolliphor measured at 8 hrs post dose; type: ADME, organism-based; design: dose 50 mg/kg, route oral; settings: in vivo; method in brief: as §1
[14] = Ratio of Kd(app) for Trypanosoma cruzi CYP51 to EC50 for Trypanosoma cruzi amastigotes infected in mouse C2C12 cells
Method in brief: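 Ratio of apparent KD to EC50. Apparent KD was approximated from UV–vis spectrophotometric titration of T. cruzi CYP51 in aqueous solution. […] Compounds were added 24 h postinfection at 10 μM down to 5 pM for 72 h at 37 °C, 5% CO2. Fixed cells were DAPI-stained and imaged, in triplicate.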

Cytochrome P450 1A2 = target: T1, Cytochrome P450 1A2 (Homo sapiens, UniProt P05177); assay: Inhibition of CYP1A2 in human liver microsomes at 1 uM; type: ADME
T1 sequence (P05177 whole entry): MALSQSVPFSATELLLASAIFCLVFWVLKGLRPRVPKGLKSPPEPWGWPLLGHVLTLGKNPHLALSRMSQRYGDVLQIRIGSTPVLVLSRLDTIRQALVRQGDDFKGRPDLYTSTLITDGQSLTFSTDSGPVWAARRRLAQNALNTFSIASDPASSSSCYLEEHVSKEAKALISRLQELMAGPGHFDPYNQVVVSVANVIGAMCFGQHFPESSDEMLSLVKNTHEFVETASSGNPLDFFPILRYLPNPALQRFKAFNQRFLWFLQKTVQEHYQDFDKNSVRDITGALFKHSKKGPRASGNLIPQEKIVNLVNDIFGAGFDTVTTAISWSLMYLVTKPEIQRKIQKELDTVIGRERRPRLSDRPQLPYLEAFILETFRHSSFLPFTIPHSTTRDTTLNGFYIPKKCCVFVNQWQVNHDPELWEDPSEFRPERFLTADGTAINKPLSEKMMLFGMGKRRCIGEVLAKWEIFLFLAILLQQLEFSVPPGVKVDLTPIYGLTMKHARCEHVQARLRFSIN

[15] = Drug uptake in mouse fat at 50 mg/kg, po in 20% HP-beta-CD measured at 8 hrs post dose; type: ADME, organism-based, Adipose tissue; design: dose 50 mg/kg, route oral; settings: in vivo; method in brief: as §1
Liver [16] = assay: Drug uptake in mouse liver at 50 mg/kg, po in 20% Kolliphor measured at 8 hrs post dose; type: ADME, organism-based; design: dose 50 mg/kg, route oral; settings: in vivo; method in brief: as §1
Liver [17] = assay: Half life in mouse liver microsomes; type: ADME
Cytochrome P450 2D6 = Cytochrome P450 2D6 (Homo sapiens, UniProt P10635); assay: Inhibition of CYP2D6 in human liver microsomes at 1 uM; type: ADME
Liver microsome [18] = assay: Half life in human liver microsomes; type: ADME
Lung [19] = assay: Drug uptake in mouse lung at 50 mg/kg, po in 20% HP-beta-CD measured at 8 hrs post dose; type: ADME, organism-based; design: dose 50 mg/kg, route oral; settings: in vivo; method in brief: as §1
[20] = Drug uptake in mouse fat at 50 mg/kg, po in 20% Kolliphor measured at 8 hrs post dose; type: ADME, organism-based, Adipose tissue; design: dose 50 mg/kg, route oral; settings: in vivo; method in brief: as §1
Trypanosoma cruzi [21] = assay: Antitrypanosomal activity against Trypanosoma cruzi Y luc infected in mouse assessed as inhibition of parasitemia at 50 mg/kg, po bid in 20% Kolliphor administered for 4 consecutive days starting on day 3 of infection measured on day 7 post infection relative to vehicle-treated control; type: functional; method in brief: as §2
[22] = Cmax in mouse at 50 mg/kg, po in 20% Kolliphor; type: ADME, organism-based; design: dose 50 mg/kg, route oral; settings: in vivo
Method in brief: (§3)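 Female Swiss Webster mice, 8 weeks old, given one oral gavage dose of 50 mg/kg as a 10 mg/mL preparation in the named vehicle (20% HPβCD suspension or 20% Kolliphor). Plasma sampled at about 0.25, 0.5, 1, 2, 4, 6, 8, 12 and 24 h, n = 3 per time point. Protein precipitated with 5 volumes acetonitrile, filtered, then LC-MS/MS. Values are averages of three mice.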

[23] = Clearance in mouse at 50 mg/kg, po in 20% Kolliphor; type: ADME, organism-based; design: dose 50 mg/kg, route oral; settings: in vivo; method in brief: as §3
Brain [24] = assay: Drug uptake in mouse brain at 50 mg/kg, po in 20% Kolliphor measured at 2 hrs post dose; type: ADME, organism-based; design: dose 50 mg/kg, route oral; settings: in vivo; method in brief: as §1
[25] = Cmax in mouse at 50 mg/kg, po in 20% HP-beta-CD; type: ADME, organism-based; design: dose 50 mg/kg, route oral; settings: in vivo; method in brief: as §3
[26] = AUClast in mouse at 50 mg/kg, po in 20% Kolliphor; type: ADME, organism-based; design: time 0 - last, dose 50 mg/kg, route oral; settings: plasma; method in brief: as §3
Cardiomyocyte = assay: Cytotoxicity against mouse cardiomyocytes assessed as growth inhibition after 72 hrs by Cell Titer Glo assay
Brain [27] = assay: Drug uptake in mouse brain at 50 mg/kg, po in 20% HP-beta-CD measured at 8 hrs post dose; type: ADME, organism-based; design: dose 50 mg/kg, route oral; settings: in vivo; method in brief: as §1
[28] = Half life in mouse at 50 mg/kg, po in 20% HP-beta-CD; type: ADME, organism-based; design: dose 50 mg/kg, route oral; settings: in vivo; method in brief: as §3
Brain [29] = assay: Drug uptake in mouse brain at 50 mg/kg, po in 20% Kolliphor measured at 8 hrs post dose; type: ADME, organism-based; design: dose 50 mg/kg, route oral; settings: in vivo; method in brief: as §1
[30] = Clearance in mouse at 50 mg/kg, po in 20% HP-beta-CD; type: ADME, organism-based; design: dose 50 mg/kg, route oral; settings: in vivo; method in brief: as §3
[31] = AUClast in mouse at 50 mg/kg, po in 20% HP-beta-CD; type: ADME, organism-based, Plasma; design: time 0 - last, dose 50 mg/kg, route oral; settings: plasma; method in brief: as §3
Hepatocyte = assay: Cytotoxicity against mouse hepatocytes assessed as growth inhibition after 72 hrs by Cell Titer Glo assay
[32] = Tmax in mouse at 50 mg/kg, po in 20% Kolliphor; type: ADME, organism-based; design: dose 50 mg/kg, route oral; settings: in vivo; method in brief: as §3
[33] = Half life in mouse at 50 mg/kg, po in 20% Kolliphor; type: ADME, organism-based; design: dose 50 mg/kg, route oral; settings: in vivo; method in brief: as §3
[34] = Tmax in mouse at 50 mg/kg, po in 20% HP-beta-CD; type: ADME, organism-based; design: dose 50 mg/kg, route oral; settings: in vivo; method in brief: as §3

Sequence of Cytochrome P450 3A4 (P08684 whole entry): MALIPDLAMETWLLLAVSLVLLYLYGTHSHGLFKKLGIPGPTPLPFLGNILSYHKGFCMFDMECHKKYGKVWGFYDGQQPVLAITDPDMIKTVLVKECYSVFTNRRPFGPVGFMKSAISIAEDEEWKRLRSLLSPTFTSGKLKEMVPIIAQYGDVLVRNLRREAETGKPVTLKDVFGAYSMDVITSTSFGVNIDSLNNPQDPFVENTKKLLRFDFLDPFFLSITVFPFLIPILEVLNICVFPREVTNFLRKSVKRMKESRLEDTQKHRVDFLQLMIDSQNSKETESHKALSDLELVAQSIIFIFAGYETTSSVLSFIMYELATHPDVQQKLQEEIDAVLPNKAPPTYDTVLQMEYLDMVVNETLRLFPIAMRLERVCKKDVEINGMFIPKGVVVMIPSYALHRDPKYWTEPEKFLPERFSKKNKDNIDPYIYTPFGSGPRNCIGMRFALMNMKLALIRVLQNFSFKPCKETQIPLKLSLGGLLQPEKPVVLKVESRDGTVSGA
Sequence of Cytochrome P450 2D6 (P10635 whole entry): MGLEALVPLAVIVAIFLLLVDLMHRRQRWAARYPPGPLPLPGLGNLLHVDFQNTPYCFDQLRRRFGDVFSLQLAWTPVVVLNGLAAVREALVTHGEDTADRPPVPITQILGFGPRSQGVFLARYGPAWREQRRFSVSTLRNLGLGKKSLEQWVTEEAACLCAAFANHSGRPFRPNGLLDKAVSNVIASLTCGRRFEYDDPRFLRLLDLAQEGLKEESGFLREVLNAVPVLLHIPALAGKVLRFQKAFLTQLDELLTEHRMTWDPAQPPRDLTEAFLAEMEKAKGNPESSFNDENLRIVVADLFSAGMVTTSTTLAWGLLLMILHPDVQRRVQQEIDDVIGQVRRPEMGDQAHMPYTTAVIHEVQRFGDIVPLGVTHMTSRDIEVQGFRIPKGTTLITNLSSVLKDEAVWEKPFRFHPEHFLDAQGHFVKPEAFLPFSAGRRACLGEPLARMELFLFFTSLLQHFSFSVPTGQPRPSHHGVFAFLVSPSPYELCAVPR
Sequence of Cytochrome P450 2C9 (P11712 whole entry): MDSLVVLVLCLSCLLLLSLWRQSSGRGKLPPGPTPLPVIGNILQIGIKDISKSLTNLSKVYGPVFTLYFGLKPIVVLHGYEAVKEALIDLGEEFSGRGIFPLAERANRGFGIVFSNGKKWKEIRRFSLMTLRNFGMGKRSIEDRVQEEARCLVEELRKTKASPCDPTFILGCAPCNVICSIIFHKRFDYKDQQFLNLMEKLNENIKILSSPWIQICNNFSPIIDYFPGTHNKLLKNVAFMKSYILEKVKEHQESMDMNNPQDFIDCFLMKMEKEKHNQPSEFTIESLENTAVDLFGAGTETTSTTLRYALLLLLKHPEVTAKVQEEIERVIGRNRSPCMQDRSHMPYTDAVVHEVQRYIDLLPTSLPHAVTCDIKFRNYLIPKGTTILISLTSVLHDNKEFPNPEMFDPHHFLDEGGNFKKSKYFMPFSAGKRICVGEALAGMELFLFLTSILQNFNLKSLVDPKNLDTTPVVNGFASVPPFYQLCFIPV
Sequence of Sterol 14-alpha demethylase (Q7Z1V1 whole entry): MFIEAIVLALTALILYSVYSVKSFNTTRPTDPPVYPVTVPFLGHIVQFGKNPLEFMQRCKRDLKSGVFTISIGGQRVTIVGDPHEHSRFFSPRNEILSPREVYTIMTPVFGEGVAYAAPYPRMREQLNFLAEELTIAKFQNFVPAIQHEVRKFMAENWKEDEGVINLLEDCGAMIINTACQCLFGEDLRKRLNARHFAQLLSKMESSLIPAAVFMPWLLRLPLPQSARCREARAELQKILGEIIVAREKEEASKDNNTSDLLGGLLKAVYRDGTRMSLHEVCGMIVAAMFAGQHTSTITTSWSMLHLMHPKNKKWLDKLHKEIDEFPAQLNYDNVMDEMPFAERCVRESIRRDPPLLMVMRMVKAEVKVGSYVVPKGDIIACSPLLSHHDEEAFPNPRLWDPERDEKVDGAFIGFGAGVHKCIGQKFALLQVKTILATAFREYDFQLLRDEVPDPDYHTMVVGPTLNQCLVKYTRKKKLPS

t1/2 (Liver microsome [1]): 0.3 h
Drug uptake (Intestine [2]): Active
inhibition (INH) (Cytochrome P450 2C9): 95%
pEC50 (Trypanosoma cruzi [3]): 7.23
pKd [4]: 6.54
Drug uptake (Intestine [5]): Active
Drug uptake [6]: Active
Drug uptake (Lung [8]): Active
Drug uptake (Heart [9]): Active
Drug uptake (Liver [10]): Active
Drug uptake [11]: Active
inhibition (INH) (Cytochrome P450 3A4): 84%
Drug uptake (Heart [13]): Active
inhibition (INH) (Cytochrome P450 1A2): 5%
Drug uptake [15]: Active
Drug uptake (Liver [16]): Active
t1/2 (Liver [17]): 0.333 h
inhibition (INH) (Cytochrome P450 2D6): 52%
t1/2 (Liver microsome [18]): 6 min
Drug uptake (Lung [19]): Active
Drug uptake [20]: Active
Structure (SMILES): O=C(N[C@H](Cc1c[nH]c2ccccc12)C(=O)Nc1ccncc1)c1ccc(N2CCN(c3cccc(F)c3)CC2)cc1F
Activity (C2C12): Non-toxic
inhibition in vivo at 25 mg/kg (Trypanosoma cruzi [7]): 47.7%
inhibition in vivo at 40 mg/kg (Trypanosoma cruzi [12]): 97.9%
Ratio [14]: 10

Drug uptake (Intestine [2]): Active
Cmax [22]: 2080 nM
CL/F [23]: 83.5 mL/min/kg
Drug uptake (Brain [24]): Active
Cmax [25]: 640 nM
AUC(0-t) [26]: 17.7 µM·h
Drug uptake (Intestine [5]): Active
Drug uptake [6]: Active
Drug uptake (Lung [8]): Active
Drug uptake (Heart [9]): Active
Drug uptake (Brain [27]): Active
half-life [28]: 1.45 h
Drug uptake (Brain [29]): Active
Drug uptake (Liver [10]): Active
CL/F [30]: 562 mL/min/kg
Drug uptake [11]: Active
Drug uptake (Heart [13]): Active
Drug uptake [15]: Active
Drug uptake (Liver [16]): Active
AUC(0-t) [31]: 2.37 µM·h
Tmax [32]: 4 h
half-life [33]: 4.55 h
Drug uptake (Lung [19]): Active
Tmax [34]: 2.67 h
Drug uptake [20]: Active
Structure (SMILES): O=C(N[C@H](Cc1c[nH]c2ccccc12)C(=O)Nc1ccncc1)c1ccc(N2CCN(c3ccc(F)c(F)c3)CC2)cc1F
inhibition in vivo at 50 mg/kg (Trypanosoma cruzi [21]): 98.6%
Activity (C2C12): Non-toxic
pEC50 (Cardiomyocyte): < 4.05
pEC50 (Hepatocyte): < 4.05
